# ChEMBL document CHEMBL3352492, “Selenorhodamine photosensitizers for photodynamic therapy of P-glycoprotein-expressing cancer cells” (J Med Chem, 2014)
# pEC50: −log10 of the molar value. Calls of active or inactive are those of the source. No cut-off for these calls is given here.
# Experiments:
# Colon 26 [1] = assay: Photo-toxicity in mouse Colon 26 cells assessed as reduction in cell surviving fraction at 15 Jcm'-2 of continuous illumination with 360 to 800 nm light incubated for 48 hrs by sulforhodamine B assay; settings: Colon 26, 48 h
# [2] = Photo-stability assessed as drug degradation exposed to after 230 Jcm'-2 of continuous illumination with 350 to 800 nm light in solutions of 10% CH3OH in pH 7.4 buffer; format: physicochemical; settings: solution of 10% CH3OH in pH 7.4 buffer, read-out: Drug degradation
# [3] = Photo-stability assessed as drug degradation exposed to after 230 Jcm'-2 of continuous illumination with 500 to 800 nm light in solutions of 10% CH3OH in pH 7.4 buffer; format: physicochemical; settings: solution of 10% CH3OH in pH 7.4 buffer, read-out: Drug degradation
# [4] = Lipophilicity, log P of the compound by pH 7.4 at 23 degC by UV-visible spectrophotometry based shake flask method; format: physicochemical; settings: buffer
# How it was run: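 Shake-flask method. A saturated n-octanol solution of dye was mixed with an equal volume of PBS, pH 7.4, at 23 °C for 3–5 min, then left 1 h to settle. The concentration in each layer was measured by UV–visible spectrophotometry.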
# Colon 26 [5] = assay: Drug uptake in mouse Colon 26 cells at 0.5 uM in absence of 100 uM verapamil by flow cytometry; format: ADME, cell-based; settings: colon 26, 0.5 µM
# How it was run: (§1)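 Colo-26 cells given 0.5 μM dye for 1 h, with or without 100 μM verapamil. Uptake read by flow cytometry as relative fluorescence, excitation 561 nm and emission 710 nm. Error bars are SD.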
# Colon 26 [6] = assay: Drug uptake in mouse Colon 26 cells at 0.5 uM in presence of 100 uM verapamil by flow cytometry; format: ADME, cell-based; settings: colon 26, 0.5 µM
# How it was run: as §1
# Colon 26 [7] = assay: Photo-toxicity in mouse Colon 26 cells assessed as reduction in cell surviving fraction at 0.5 Jcm'-2 of continuous illumination with 350 to 700 nm light incubated for 48 hrs by sulforhodamine B assay; format: functional, cell-based; settings: Colon 26, 48 h
# How it was run: (§2)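 Colo-26 cells were incubated 1 h in the dark with 0.1–0.5 μM […], then irradiated up to 1.0 J cm^-2 with 350–700 nm tungsten–halogen light (3.7–4.1 mW cm^-2). Cells were kept 48 h and survival was measured by sulforhodamine B assay.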
# Colon 26 [8] = assay: Photo-toxicity in mouse Colon 26 cells assessed as reduction in cell surviving fraction at 1 Jcm'-2 of continuous illumination with 350 to 700 nm light incubated for 48 hrs by sulforhodamine B assay; format: functional, cell-based; settings: Colon 26, 48 h
# How it was run: as §2
# [9] = Selectivity index, ratio of LD50 dark toxicity against mouse Colon 26 cells to EC50 for Photo-toxicity against mouse Colon 26 cells 1 Jcm'-2 of continuous illumination with 350 to 700 nm light; format: cell-based; settings: read-out: Ratio LD50/EC50
# Colon 26 [10] = assay: Photo-toxicity in mouse Colon 26 cells assessed as reduction in cell surviving fraction at 0.15 uM at 1 Jcm'-2 of continuous illumination with 350 to 700 nm light incubated for 48 hrs by sulforhodamine B assay; format: functional, cell-based
# Colon 26 [11] = assay: Potentiation of doxorubicin-induced cytotoxicity against mouse Colon 26 cells at 0.15 uM incubated in dark for 1 hr by sulforhodamine B assay; format: functional, cell-based
# How it was run: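 Colo-26 cells were plated at 10 000/well and held 24 h. Doxorubicin (0.005–5.0 μM) was applied with or without 0.15 μM selenorhodamine, with Dox-only and dye-only controls, for 1 h in the dark with no irradiation. Medium was replaced, then 48 h at 37 °C, 5% CO₂. Surviving fraction by sulforhodamine B assay (570 nm); six replicates; Student's t-test pairwise.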
# Colon 26 [12] = assay: Photo-toxicity against mouse Colon 26 cells at 0.15 uM incubated in dark for 1 hr then irradiated with light dose of 1 Jcm'-2 of 611 nm laser light measured after 48 hrs by sulforhodamine B assay; format: functional, cell-based
# How it was run: (§3)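 Colo-26 murine colon carcinoma cells were grown in RPMI 1640 with L-glutamine, 10% FBS and 1% penicillin–streptomycin. They were plated at 10 000 cells/well and held 24 h. Selenorhodamine was added at 0.15 μM (final) and cells were kept 1 h in the dark. Cells were then irradiated with a tunable dye laser at λmax ± 2 nm, 3.2 mW cm⁻², to 1 J cm⁻². Medium was replaced, followed by 48 h at 37 °C, 5% CO₂. Viability was read by sulforhodamine B at 570 nm.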
# Colon 26 [13] = assay: Potentiation of 0.5 uM doxorubicin-induced cytotoxicity against mouse Colon 26 cells at 0.15 uM incubated in dark for 1 hr then irradiated with light dose of 1 Jcm'-2 of 611 nm laser light measured after 48 hrs by sulforhodamine B assay; format: functional, cell-based
# How it was run: (§4)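 Colo-26 cells were plated at 10 000/well and held 24 h. Doxorubicin (0.005, 0.05, 0.5, 1.0 or 5.0 μM) was added with 0.15 μM selenorhodamine, both diluted in RPMI from stocks, with Dox-only and dye-only wells. After 1 h in the dark, cells were laser-irradiated at λmax ± 2 nm, 3.2 mW cm⁻², 1 J cm⁻². Fresh medium, then 48 h at 37 °C, 5% CO₂. Surviving fraction by SRB absorbance at 570 nm; six replicates.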
# Colon 26 [14] = assay: Potentiation of 1 uM doxorubicin-induced cytotoxicity against mouse Colon 26 cells assessed as cell surviving fraction at 0.15 uM incubated in dark for 1 hr then irradiated with light dose of 1 Jcm'-2 of 611 nm laser light measured after 48 hrs by sulforhodamine B assay; format: functional
# How it was run: as §4
# [15] = Permeability in MDCK2-MDR1 cells assessed as cell associated fraction by measuring mass fraction extracted from cell monolayer by methanol wash after 1 hr flux in apical to basolateral direction at 5 uM in presence of 4.3 mg/ml BSA and in presence of P-gp inhibitor LSN335984 by mass spectrometry; format: ADME, cell-based, Canis lupus familiaris; settings: dog, mdck-ii
# How it was run: (§5)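 MDCKII-MDR1 cells seeded at 50 000 cells cm^-2 on Transwell polycarbonate filters, used on day 6. After a rinse in DPBSH at 37 °C, monolayers were preincubated 30 min in 4.3 mg mL^-1 BSA/DPBSH with or without 5 μM P-gp inhibitor LSN 335984. Then 5 μM dye was added apically and run 1 h AB flux at 37 °C with nutation. Monolayers were rinsed in cold DPBS and extracted 3 min in methanol, and compound was quantified by LC-MS/MS. Cell-associated value is the percentage of added mass recovered.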
# [16] = Permeability in MDCK2-MDR1 cells assessed as cell associated fraction by measuring mass fraction extracted from cell monolayer by methanol wash after 1 hr flux in apical to basolateral direction at 5 uM in presence of 4.3 mg/ml BSA and in absence of P-gp inhibitor LSN335984 by mass spectrometry; format: ADME, cell-based, Canis lupus familiaris; settings: dog, mdck-ii
# How it was run: as §5
# Colon 26 [17] = assay: Photo-toxicity in mouse Colon 26 cells assessed as reduction in cell surviving fraction at 0.15 uM at >5 Jcm'-2 of continuous illumination with 350 to 700 nm light incubated for 48 hrs by sulforhodamine B assay; format: functional, cell-based
# Colon 26 [18] = assay: Photo-toxicity against mouse Colon 26 cells at 0.15 uM incubated in dark for 1 hr then irradiated with light dose of 1 Jcm'-2 of 613 nm laser light measured after 48 hrs by sulforhodamine B assay; format: functional, cell-based
# How it was run: as §3
# Colon 26 [19] = assay: Potentiation of doxorubicin-induced cytotoxicity against mouse Colon 26 cells at 0.15 uM incubated in dark for 1 hr then irradiated with light dose of 1 Jcm'-2 of 613 nm laser light measured after 48 hrs by sulforhodamine B assay; format: functional, cell-based
# How it was run: as §4
# Colon 26 [20] = assay: Dark toxicity in mouse Colon 26 cells assessed as cell surviving fraction at 0.1 to 0.5 uM incubated for 1 hr by sulforhodamine B assay; format: cell-based; settings: colon 26, 1 h
# How it was run: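 Colo-26 murine colon carcinoma cells, 10 000 per well, grown 24 h in RPMI 1640 with 10% FBS. Dye at 0.1–0.5 μM for 1 h in the dark, then fresh medium and 48 h at 37 °C, 5% CO2. Viability by sulforhodamine B, absorbance at 570 nm, reported as surviving fraction.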
# Colon 26 [21] = assay: Photo-toxicity in mouse Colon 26 cells assessed as reduction in cell surviving fraction at =< 0.5 uM and up to 1 Jcm'-2 of continuous illumination with 350 to 700 nm light incubated for 48 hrs by sulforhodamine B assay; format: functional, cell-based
# How it was run: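 Colo-26 cells, 10 000 per well, grown 24 h in RPMI 1640 with 10% FBS. Dye at ≤0.5 μM for 1 h in the dark. Irradiated up to 1.0 J cm^-2 with 350–700 nm tungsten–halogen light at 3.7–4.1 mW cm^-2, then 48 h at 37 °C. Survival by sulforhodamine B at 570 nm.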
Compound,logD [4],Drug uptake (Colon 26 [5]),fold change (FC) (Colon 26 [6]),pEC50 (Colon 26 [7]),pEC50 (Colon 26 [8]),Activity (Colon 26 [11]),Activity (Colon 26 [20]),Activity (Colon 26 [21]),other results
CN(C)c1ccc(-c2cc(-c3ccc(N)cc3)[s+]c(-c3ccc(N)cc3)c2)cc1,–,–,–,–,–,–,–,–,pEC50 (Colon 26 [1]): 7.15
CCN(CC)C(=S)c1ccc(-c2c3ccc(=[N+](C)C)cc-3[se]c3cc4c(cc23)C(C)(C)CCN4C)s1.[Cl-],2.41,Active,1.3,6.70,6.77,inactive,–,–,degraded [2]: 50%; degraded [3]: 50%; selectivity ratio [9]: 56; Activity (Colon 26 [10]): Active; Activity (Colon 26 [12]): Active; Activity (Colon 26 [13]): Active; Activity (Colon 26 [14]): <=0.2
CN1CCC(C)(C)c2cc3c(-c4ccc(C(=S)N5CCCCC5)s4)c4ccc(=[N+](C)C)cc-4[se]c3cc21.[Cl-],1.61,Active,–,6.66,6.85,inactive,–,–,degraded [2]: 50%; degraded [3]: 50%; Activity (Colon 26 [10]): Active; Activity [15]: 55%; Activity [16]: 45%; Activity (Colon 26 [12]): Active; Activity (Colon 26 [13]): Active; Activity (Colon 26 [14]): <=0.2
CCN(CC)C(=O)c1ccc(-c2c3ccc(=[N+](C)C)cc-3[se]c3cc4c(cc23)C(C)(C)CCN4C)s1.[Cl-],2.26,–,5,6.51,6.52,inactive,–,–,selectivity ratio [9]: 26; Activity (Colon 26 [17]): Active; Activity (Colon 26 [18]): inactive; Activity (Colon 26 [19]): inactive
CN1CCC(C)(C)c2cc3c(-c4ccc(C(=S)N5CCCCC5)s4)c4ccc(=[N+](C)C)cc-4sc3cc21.F[P-](F)(F)(F)(F)F,–,Active,–,–,–,–,> 0.95,inactive,Drug uptake (Colon 26 [6]): Not Active
CCN(CC)C(=O)c1ccc(-c2c3ccc(=[N+](C)C)cc-3sc3cc4c(cc23)C(C)(C)CCN4C)s1.F[P-](F)(F)(F)(F)F,–,–,7,–,–,–,> 0.95,inactive,–
CN1CCC(C)(C)c2cc3c(-c4ccc(C(=O)N5CCCCC5)s4)c4ccc(=[N+](C)C)cc-4sc3cc21.F[P-](F)(F)(F)(F)F,–,–,–,–,–,–,> 0.95,inactive,–
CN1CCC(C)(C)c2cc3c(-c4ccc(C(=O)N5CCCCC5)s4)c4ccc(=[N+](C)C)cc-4[se]c3cc21.[Cl-],2.23,–,–,< 6.30,6.39,inactive,–,–,Activity [15]: 39%; Activity [16]: 16%; Activity (Colon 26 [18]): inactive; Activity (Colon 26 [19]): inactive
CCN(CC)C(=S)c1ccc(-c2c3ccc(=[N+](C)C)cc-3sc3cc4c(cc23)C(C)(C)CCN4C)s1.F[P-](F)(F)(F)(F)F,–,Active,1.3,–,–,–,> 0.95,inactive,–
